# Assay results collected from several papers.
# Compare with care: the assays were run in different laboratories.
# Cell line: HepG2
# Read-out: cell growth or viability
SMILES,assay,setting,IC50
CCN(CC)C/C=N/NC(=O)Nc1cc2c(Nc3ccc(F)c(Cl)c3)ncnc2cc1O[C@H]1CCOC1,MTT,72 h,2.38 µM
COc1ccc(Nc2nc(-n3nc(C)cc3C)nc(-n3nc(C)cc3C)n2)cc1,MTT,72 h,5.42 µM
CC1=CC(C)(C)N(Cc2ccccc2)c2ccc(O)cc21,MTT,72 h,20 µM
Oc1ncnc2cc(Nc3nc(-c4ccc(C(F)(F)F)cc4)cs3)ccc12,MTT,,5.91 µM
O=c1[nH]cc(F)c(=O)[nH]1,MTT,48 h,32.8 µM
Cc1ccc(NC(=O)NNC(=O)c2ccc(Nc3nccc(-c4cccnc4)n3)cc2)cc1,MTT,24 h,> 40 µM
COc1cc2ncnc(Nc3ccc(F)c(Cl)c3)c2cc1NC(=O)N/N=C/c1cccn1CCCN(C)C,MTT,72 h,0.05 µM
COc1cc(-c2nc(OCc3cn(CC(=O)Nc4ccc(C)cc4)nn3)c3ccccc3n2)cc(OC)c1OC,MTT,72 h,13.6 µM
CC(C)C(=O)Nc1ccc([N+](=O)[O-])c(C(F)(F)F)c1,CCK-8,48 h,2.54 µM
COc1cc2ncnc(Nc3ccc(F)c(Cl)c3)c2cc1NC(=O)N/N=C/c1cccn1CCN1CCCCC1,MTT,72 h,0.05 µM
CC(=O)O[C@H]1C(=O)[C@@]2(C)[C@H]([C@H](OC(=O)c3ccccc3)[C@]3(O)C[C@H](OC(=O)[C@H](O)[C@@H](NC(=O)c4ccccc4)c4ccccc4)C(C)=C1C3(C)C)[C@]1(OC(C)=O)CO[C@@H]1C[C@@H]2O,,,2 mg/L
CC1=C(O)C(=O)C=C2C1=CC=C1[C@@]2(C)CC[C@@]2(C)[C@@H]3C[C@](C)(C(=O)OCCCn4ccc5ccccc54)CC[C@]3(C)CC[C@]12C,MTT,48 h,> 100 µM
Cc1ccc2nc(-c3ccc(F)cc3)n(Cc3ccccc3)c2c1,MTT,,27.2 µM
O=C(N/N=C/CN1CCCC1)Nc1cc2c(Nc3ccc(F)c(Cl)c3)ncnc2cc1O[C@H]1CCOC1,MTT,72 h,2.09 µM
CC(C)(C)NC(=O)NNC(=O)c1ccc(Nc2nccc(-c3ccc(Cl)cc3)n2)cc1,MTT,,4.48 µM
Cc1cc(=O)oc2ccc(-c3cc(-c4ccc(Cl)cc4)nc(N)n3)c(O)c12,MTT,72 h,18.1 mg/L
O=C(N/N=C/c1cccn1CCN1CCOCC1)Nc1cc2c(Nc3ccc(F)c(Cl)c3)ncnc2cc1O[C@H]1CCOC1,MTT,72 h,1.68 µM
CC1(C)CC[C@]2(C)CC[C@]3(C)C(=CC[C@@H]4[C@@]5(C)CC[C@H](O)C(C)(C)[C@@H]5CC[C@]43C)[C@@H]2C1,WST-1,48 h,82.8 µM
Oc1ccc(Br)cc1-c1nc2ccccc2[nH]1,MTT,48 h,8.94 µM
CC1(C)CC[C@]2(C(=O)O)CC[C@]3(C)C(=CC[C@@H]4[C@@]5(C)CC[C@H](O)C(C)(C)[C@@H]5CC[C@]43C)[C@@H]2C1,MTT,48 h,> 100 µM
CN(C)c1ccc(-c2nc3ccccc3[nH]2)cc1,MTT,48 h,37.5 µM
COc1cc2c(Nc3ccc(NC(=O)c4ccccc4)cc3)ncnc2cc1OCCCN1CCOCC1,MTS,48 h,3.3 µM
COC(=O)CN=c1scc(-c2ccccc2)n1-c1ccccc1,MTT,72 h,75.5 µM
CC1=C(O)C(=O)C=C2C1=CC=C1[C@@]2(C)CC[C@@]2(C)[C@@H]3C[C@](C)(C(=O)OCCCOc4ccccc4)CC[C@]3(C)CC[C@]12C,MTT,48 h,3.04 µM
CN1CCN(CCCn2cccc2/C=N/NC(=O)Nc2cc3c(Nc4ccc(F)c(Cl)c4)ncnc3cc2O[C@H]2CCOC2)CC1,MTT,72 h,0.68 µM
Nc1nc(-c2ccc(NC(=O)Nc3cc(Br)cc(Br)c3)cc2)c[nH]1,XTT,24 h,47.6 µM
Clc1ccc(Cn2c(-c3ccc(Cl)cc3)nc3ccccc32)cc1,MTT,,10.1 µM
CC1=C(O)C(=O)C=C2C1=CC=C1[C@@]2(C)CC[C@@]2(C)[C@@H]3C[C@](C)(C(=O)OCCCCCCO)CC[C@]3(C)CC[C@]12C,MTT,48 h,10.7 µM
O=C(N/N=C/c1cccn1CCCN1CCCCC1)Nc1cc2c(Nc3ccc(F)c(Cl)c3)ncnc2cc1O[C@H]1CCOC1,MTT,72 h,0.52 µM
Oc1c(I)cc(Cl)c2cccnc12,MTT,48 h,58.6 µM
O=[N+]([O-])c1ccc(-c2csc(Nc3ccc4c(O)ncnc4c3)n2)cc1,MTT,,6.87 µM
Cc1cccc(NC(=O)NNC(=O)c2ccc(Nc3nccc(-c4ccccn4)n3)cc2)c1,MTT,,23.3 µM
CC1=C(O)C(=O)C=C2C1=CC=C1[C@@]2(C)CC[C@@]2(C)[C@@H]3C[C@](C)(C(=O)OCCCBr)CC[C@]3(C)CC[C@]12C,MTT,48 h,1.32 µM
Cc1ccc2nc(-c3ccc(Cl)c(Cl)c3)[nH]c2c1,MTT,48 h,56.7 µM
COc1cc(/C=C/C(=O)c2ccc(NC(=O)c3ccccc3CN3C(=O)c4ccccc4C3=O)cc2)cc(OC)c1OC,MTT,72 h,1.62 µM
Cc1ccc2c(Cl)cc(Cl)c(O)c2n1,MTT,48 h,> 100 µM
Oc1ccccc1-c1nc2ccccc2[nH]1,MTT,48 h,68.3 µM
Oc1ncnc2cc(Nc3nc(-c4ccccc4)cs3)ccc12,MTT,,11.9 µM
c1cnc2c(c1)ccc1cccnc12,MTT,48 h,> 50 µM
Cc1ccc2nc(-c3ccc(Cl)cc3Cl)[nH]c2c1,MTT,48 h,30.7 µM
O=c1c(O)c(-c2ccc(O)cc2)oc2cc(O)cc(O)c12,WST-1,48 h,34.4 µM
C=CCn1c(-c2ccc([N+](=O)[O-])cc2)nc2ccc(C)cc21,MTT,,63.5 µM
COc1ccc(NC(=O)NNC(=O)c2cccc(Nc3nccc(-c4cccnc4)n3)c2)c(OC)c1,MTT,24 h,> 40 µM
COCCCOC(=O)[C@]1(C)CC[C@]2(C)CC[C@]3(C)C4=CC=C5C(=CC(=O)C(O)=C5C)[C@]4(C)CC[C@@]3(C)[C@@H]2C1,MTT,48 h,0.94 µM
Cc1cc(=O)oc2ccc(-c3cc(-c4cccs4)nc(N)n3)c(O)c12,MTT,72 h,> 128 mg/L
Cc1ccc(-c2csc(Nc3ccc4c(O)ncnc4c3)n2)cc1,MTT,,12.6 µM
COc1cc2ncnc(Nc3ccc(F)c(Cl)c3)c2cc1NC(=O)N/N=C/c1cccn1CCCN1CCOCC1,MTT,72 h,0.12 µM
COc1cc(C2Oc3cc([C@H]4Oc5cc(O)cc(O)c5C(=O)[C@@H]4O)ccc3OC2CO)ccc1O (stereo partly drawn),CCK-8,72 h,24.3 µM
